Assay results from ChEMBL document CHEMBL3124759, “Synthesis, nicotinic acetylcholine receptor binding, and antinociceptive properties of 2'-fluoro-3'-(substituted pyridinyl)-7-deschloroepibatidine analogues” (J Med Chem, 2014).

What was measured:
Mus musculus [1] = experiment: Inhibition of nicotine-induced antinociception in mouse at 100 ug/kg, sc after 5 mins by hot plate test relative to control; format: functional
Mus musculus [2] = experiment: Antinociceptive activity in mouse at 10 mg/kg, sc after 5 mins by tail flick test relative to control; format: functional; conditions: route subcutaneous
Mus musculus [3] = experiment: Effect on hypothermia in sc dosed mouse after 30 mins; format: functional; conditions: 0.5 h
Mus musculus [4] = experiment: Effect on spontaneous activity in sc dosed mouse after 5 mins; format: functional
Rattus norvegicus = species on record: Rattus norvegicus; experiment: Selectivity ratio of IC50 for rat alpha7 nAChR to IC50 for rat alpha4beta2 nAChR
Mus musculus [5] = experiment: Antinociceptive activity in mouse at 10 mg/kg, sc by hot plate test relative to control; format: functional; conditions: route subcutaneous
Mus musculus [6] = experiment: Inhibition of nicotine-induced antinociception in mouse at 10000 ug/kg, sc after 5 mins by hot plate test relative to control; format: functional
[7] = biological target: Neuronal acetylcholine receptor subunit alpha-7 (Rattus norvegicus) (UniProt Q05941); experiment: Agonist activity at rat alpha7 nAChR expressed in Xenopus laevis oocytes assessed as stimulation of acetylcholine-induced current at 100 uM by two-electrode voltage clamp electrophysiological analysis relative to acetylcholine; format: cell-based
Sequence of Neuronal acetylcholine receptor subunit alpha-7 (Rattus norvegicus) (Q05941 whole entry): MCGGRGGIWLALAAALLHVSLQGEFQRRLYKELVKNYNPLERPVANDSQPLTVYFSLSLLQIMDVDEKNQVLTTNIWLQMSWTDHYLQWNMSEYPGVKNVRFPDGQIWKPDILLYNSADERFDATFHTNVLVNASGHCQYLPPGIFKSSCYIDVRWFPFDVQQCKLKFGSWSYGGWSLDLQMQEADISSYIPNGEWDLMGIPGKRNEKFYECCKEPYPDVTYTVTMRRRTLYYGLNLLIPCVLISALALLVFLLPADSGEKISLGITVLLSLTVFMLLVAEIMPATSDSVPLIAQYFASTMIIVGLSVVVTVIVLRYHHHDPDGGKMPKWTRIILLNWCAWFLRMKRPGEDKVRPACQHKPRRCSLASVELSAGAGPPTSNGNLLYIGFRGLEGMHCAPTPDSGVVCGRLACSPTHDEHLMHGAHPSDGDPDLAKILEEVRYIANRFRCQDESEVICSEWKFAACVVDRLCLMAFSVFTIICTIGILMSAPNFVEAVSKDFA
Outline: (§1)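 Rat receptors expressed in Xenopus oocytes, two-electrode voltage clamp. Current evoked by 100 µM test compound was compared with the mean of three preceding ACh applications. The response was expressed as a percentage of the maximal ACh response.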

Mus musculus [8] = experiment: Inhibition of nicotine-induced antinociception in mouse at 1000 ug/kg, sc after 5 mins by hot plate test relative to control; format: functional
Mus musculus [9] = experiment: Inhibition of nicotine-induced antinociception in mouse at 100 ug/kg, sc after 5 mins by tail flick test relative to control; format: functional
[10] = biological target: Neuronal acetylcholine receptor; alpha3/beta4 (Rattus norvegicus) (UniProt P04757+P12392); experiment: Agonist activity at rat alpha3beta4 nAChR expressed in Xenopus laevis oocytes assessed as stimulation of acetylcholine-induced current at 100 uM by two-electrode voltage clamp electrophysiological analysis relative to acetylcholine; format: cell-based; outline: as §1
[11] = biological target: Neuronal acetylcholine receptor subunit alpha-7 (Rattus norvegicus) (UniProt Q05941); experiment: Antagonist activity at rat alpha7 nAChR expressed in Xenopus laevis oocytes assessed as inhibition of acetylcholine-induced current at 100 uM by two-electrode voltage clamp electrophysiological analysis relative to acetylcholine; format: cell-based
Mus musculus [12] = experiment: Antinociceptive activity in sc dosed mouse after 5 mins by tail flick test; format: functional
[13] = biological target: T1, Neuronal acetylcholine receptor; alpha4/beta2 (Rattus norvegicus) (UniProt P09483+P12390); experiment: Agonist activity at rat alpha4beta2 nAChR expressed in Xenopus laevis oocytes assessed as stimulation of acetylcholine-induced current at 100 uM by two-electrode voltage clamp electrophysiological analysis relative to acetylcholine; format: cell-based; outline: as §1
Mus musculus [14] = experiment: Antinociceptive activity in sc dosed mouse by hot plate test; format: functional
[15] = biological target: Neuronal acetylcholine receptor; alpha3/beta4 (Rattus norvegicus, UniProt P04757+P12392); experiment: Agonist activity at rat alpha3beta4 nAChR expressed in Xenopus laevis oocytes assessed as stimulation of acetylcholine-induced current by two-electrode voltage clamp electrophysiological analysis; format: cell-based
Sequence of Neuronal acetylcholine receptor; alpha3/beta4 (P04757 whole entry): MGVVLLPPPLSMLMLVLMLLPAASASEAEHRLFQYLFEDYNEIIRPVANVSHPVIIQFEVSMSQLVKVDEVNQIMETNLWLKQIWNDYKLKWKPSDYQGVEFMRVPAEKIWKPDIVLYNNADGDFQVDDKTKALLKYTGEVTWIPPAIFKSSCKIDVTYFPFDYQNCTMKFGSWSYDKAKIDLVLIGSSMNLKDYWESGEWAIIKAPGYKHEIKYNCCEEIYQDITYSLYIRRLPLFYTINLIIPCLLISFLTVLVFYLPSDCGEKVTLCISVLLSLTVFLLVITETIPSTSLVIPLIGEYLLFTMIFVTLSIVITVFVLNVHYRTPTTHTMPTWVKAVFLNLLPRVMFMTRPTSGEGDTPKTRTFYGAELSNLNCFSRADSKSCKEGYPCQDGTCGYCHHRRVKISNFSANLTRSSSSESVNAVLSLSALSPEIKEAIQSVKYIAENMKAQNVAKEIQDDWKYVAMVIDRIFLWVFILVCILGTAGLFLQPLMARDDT
Sequence of Neuronal acetylcholine receptor; alpha3/beta4 (P12392 whole entry): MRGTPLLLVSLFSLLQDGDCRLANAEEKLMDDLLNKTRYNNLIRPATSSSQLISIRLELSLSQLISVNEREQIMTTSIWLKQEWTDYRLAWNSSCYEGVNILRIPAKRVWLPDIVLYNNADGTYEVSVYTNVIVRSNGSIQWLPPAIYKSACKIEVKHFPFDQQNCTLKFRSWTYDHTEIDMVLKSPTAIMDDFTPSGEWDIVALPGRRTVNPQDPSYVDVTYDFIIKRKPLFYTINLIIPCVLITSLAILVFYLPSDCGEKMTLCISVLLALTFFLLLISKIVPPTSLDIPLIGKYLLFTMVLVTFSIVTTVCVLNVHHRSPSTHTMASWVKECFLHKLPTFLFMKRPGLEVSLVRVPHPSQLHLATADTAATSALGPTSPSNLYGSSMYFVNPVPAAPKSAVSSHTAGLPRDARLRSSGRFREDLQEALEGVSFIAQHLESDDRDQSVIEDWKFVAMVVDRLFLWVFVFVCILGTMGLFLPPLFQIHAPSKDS

[16] = biological target: Neuronal acetylcholine receptor; alpha4/beta2 (Rattus norvegicus, UniProt P09483+P12390); experiment: Antagonist activity at rat alpha4beta2 nAChR expressed in Xenopus laevis oocytes assessed as inhibition of acetylcholine-induced current by two-electrode voltage clamp electrophysiological analysis; format: cell-based
Sequence of Neuronal acetylcholine receptor; alpha4/beta2 (P09483 whole entry): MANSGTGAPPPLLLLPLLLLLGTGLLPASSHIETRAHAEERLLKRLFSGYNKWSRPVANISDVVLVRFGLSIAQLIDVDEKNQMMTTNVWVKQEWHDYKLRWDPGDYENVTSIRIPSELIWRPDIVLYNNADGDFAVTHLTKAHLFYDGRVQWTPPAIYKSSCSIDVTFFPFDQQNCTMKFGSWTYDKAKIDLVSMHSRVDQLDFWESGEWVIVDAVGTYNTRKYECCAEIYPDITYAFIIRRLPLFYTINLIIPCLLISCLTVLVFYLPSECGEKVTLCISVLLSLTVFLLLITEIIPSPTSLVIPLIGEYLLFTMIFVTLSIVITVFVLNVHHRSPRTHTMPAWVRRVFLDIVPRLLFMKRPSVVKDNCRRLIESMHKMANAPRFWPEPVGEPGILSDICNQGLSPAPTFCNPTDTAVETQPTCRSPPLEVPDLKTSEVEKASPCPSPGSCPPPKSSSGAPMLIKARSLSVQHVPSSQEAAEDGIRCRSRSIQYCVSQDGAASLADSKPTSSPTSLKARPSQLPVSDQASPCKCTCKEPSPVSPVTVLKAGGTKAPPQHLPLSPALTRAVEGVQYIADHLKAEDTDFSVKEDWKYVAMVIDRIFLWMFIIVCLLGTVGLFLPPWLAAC
Sequence of Neuronal acetylcholine receptor; alpha4/beta2 (P12390 whole entry): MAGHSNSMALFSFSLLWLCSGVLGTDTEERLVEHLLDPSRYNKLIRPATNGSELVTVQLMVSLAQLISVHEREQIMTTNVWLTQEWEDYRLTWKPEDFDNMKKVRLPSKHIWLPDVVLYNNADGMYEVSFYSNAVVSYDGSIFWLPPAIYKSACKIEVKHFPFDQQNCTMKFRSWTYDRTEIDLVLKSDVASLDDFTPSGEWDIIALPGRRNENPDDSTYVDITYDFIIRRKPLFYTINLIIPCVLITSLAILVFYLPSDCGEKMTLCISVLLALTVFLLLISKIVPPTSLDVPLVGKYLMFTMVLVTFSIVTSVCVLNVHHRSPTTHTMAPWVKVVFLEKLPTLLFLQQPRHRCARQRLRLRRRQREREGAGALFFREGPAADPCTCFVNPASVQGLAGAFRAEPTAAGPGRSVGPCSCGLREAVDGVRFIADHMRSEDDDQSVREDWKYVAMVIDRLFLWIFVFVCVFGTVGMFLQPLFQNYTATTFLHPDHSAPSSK
Outline: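 Two-electrode voltage clamp on rat α4β2, α3β4 or α7 nAChRs expressed in Xenopus oocytes. Compounds were tested across a concentration range to build concentration-inhibition curves. Data were fitted to I = Imax/[1+(IC50/X)^n] to derive IC50 and Hill coefficient.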

Mus musculus [17] = experiment: Inhibition of nicotine-induced antinociception in sc dosed mouse after 5 mins by hot plate test; format: functional
[18] = biological target: T1, Neuronal acetylcholine receptor; alpha4/beta2 (Rattus norvegicus); experiment: Antagonist activity at rat alpha4beta2 nAChR expressed in Xenopus laevis oocytes assessed as inhibition of acetylcholine-induced current at 100 uM by two-electrode voltage clamp electrophysiological analysis relative to acetylcholine; format: cell-based
Mus musculus [19] = experiment: Inhibition of nicotine-induced antinociception in sc dosed mouse after 5 mins by tail flick test; format: functional

COc1ccc(-c2cc([C@H]3C[C@H]4CC[C@H]3N4)cnc2F)cn1 (racemic) was tested, and the inhibition in vivo at 0.1 mg/kg (Mus musculus [1]) was 0%.
In the case of O=[N+]([O-])c1ccc(-c2cc([C@H]3C[C@H]4CC[C@H]3N4)cnc2F)cc1 (racemic), the Activity (Mus musculus [2]) is reported as 5%, the ED50 (Mus musculus [3]) is reported as 0.21 mg/kg and the ED50 (Mus musculus [4]) is reported as 0.22 mg/kg. It also gave a Ratio IC50 (Rattus norvegicus) of 10.
O=[N+]([O-])c1cccc(-c2cc(C3CC4CCC3N4)cnc2F)c1 (racemic) was tested, and the Activity (Mus musculus [2]) was 3%, the Activity (Mus musculus [5]) was 20% and the ED50 (Mus musculus [4]) was 6.5 mg/kg.
Work on COc1cc(-c2cc([C@H]3C[C@H]4CC[C@H]3N4)cnc2F)ccn1 (racemic) yielded an inhibition in vivo at 10 mg/kg (Mus musculus [6]) of 40%.
Fc1ncc(C2CC3CCC2N3)cc1-c1cccnc1 (racemic) gave an Emax [7] of 7% and an inhibition in vivo at 1 mg/kg (Mus musculus [8]) of 10%.
In the case of Fc1ccc(-c2cc([C@H]3C[C@H]4CC[C@H]3N4)cnc2F)cn1 (racemic), the inhibition in vivo at 0.1 mg/kg (Mus musculus [9]) is reported as 1%, the Emax [10] is reported as 9% and the inhibition in vivo at 0.1 mg/kg (Mus musculus [1]) is reported as 1%.
Compound Nc1cc(-c2cc([C@H]3C[C@H]4CC[C@H]3N4)cnc2F)ccn1 (racemic) has an Emax [7] of 10%.
Compound Nc1ccc(-c2cc([C@H]3C[C@H]4CC[C@H]3N4)cnc2F)cn1 (racemic) has an Imax [11] of 50%.
Clc1ccc(C2CC3CCC2N3)cn1 (centres undefined) [EPIBATIDINE] showed an Emax [7] of 150%, an ED50 (Mus musculus [12]) of 0.006 mg/kg and an Emax [13] of 131%. For the same compound, the Emax [10] was 97%, the ED50 (Mus musculus [14]) was 0.004 mg/kg and the ED50 (Mus musculus [4]) was 0.001 mg/kg.
For CN1CCC[C@H]1c1cccnc1 [NICOTINE], the Emax [7] was 43%, the Emax [13] was 40% and the Emax [10] was 37%. The ED50 (Mus musculus [3]) was 1 mg/kg and the ED50 (Mus musculus [4]) was 0.5 mg/kg.
With c1cnc2cc3c(cc2n1)[C@@H]1CNC[C@H]3C1 [VARENICLINE] the Emax [7] was 74%, the Activity (Mus musculus [2]) was 11% and the Activity (Mus musculus [5]) was 10%. The EC50 [15] was 55 µM, the Emax [13] was 13% and the IC50 [16] was 0.2 µM. The Emax [10] was 66%, the AD50 (Mus musculus [17]) was 0.47 mg/kg and the ED50 (Mus musculus [3]) was 2.8 mg/kg. It also gave an ED50 (Mus musculus [4]) of 2.1 mg/kg, an Imax [18] of 38% and an AD50 (Mus musculus [19]) of 0.0002 mg/kg.
